Data reported in PubChem BioAssay AID651999 (Sanford-Burnham Center for Chemical Genomics, 2013).
Hit rate of the full screen: of about 360,000 compounds, about 1,400 (0.39%) were called active. Only a selection was taken, and actives are over-represented in it overall. Unmarked numbers belong to inactive results.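 How the source made its calls: active means pattern-corrected inhibition above about 35%, with an unprinted fluorescence ratio check between 0.5 and 1.5 (limit read from the data, passing the limit was not always enough); inactive means the rest.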

Target: COP9 signalosome complex subunit 5 (Homo sapiens) (UniProt Q92905)
Experiment: inhibitors of CSN-mediated cullin deneddylation, primary screen, biochemical, fluorescence polarization, uHTS (AID 651999);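 further: 0% = enzyme with substrate and 100% = substrate without enzyme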
Details: Purified CSN, SCF-Nedd8-OG deneddylation, at 12.5 µM, active compounds read high
Outline: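 Assay system: Purified human Csn5 enzyme expressed in HEK293T cells | Amount: Enzyme 0.24 nM | Measured by: Fluorescence polarization readout | Medium: Tris/NaCl/DTT buffer, pH 7.5 | Compound dosing: One concentration, 12.5 µM, 0.25% DMSO | Times: 90 min incubation of compound, enzyme and substrate at room temperature | Control set: no-enzyme wells high, enzyme-with-substrate wells low | Read-out: % inhibition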

COP9 signalosome complex subunit 5 (Homo sapiens), sequence (Q92905 whole entry, looked up, one chain of several): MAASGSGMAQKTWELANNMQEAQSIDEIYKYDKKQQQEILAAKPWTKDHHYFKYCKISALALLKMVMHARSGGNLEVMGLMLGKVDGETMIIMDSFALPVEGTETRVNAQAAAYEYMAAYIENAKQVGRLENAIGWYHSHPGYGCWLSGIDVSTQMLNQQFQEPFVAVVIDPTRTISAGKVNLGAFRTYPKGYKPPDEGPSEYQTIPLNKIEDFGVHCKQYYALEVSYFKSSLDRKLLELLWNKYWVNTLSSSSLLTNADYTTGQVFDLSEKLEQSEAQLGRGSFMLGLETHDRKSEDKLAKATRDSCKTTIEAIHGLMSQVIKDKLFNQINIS

| SMILES | inhibition |
| --- | --- |
| Cc1ccc(-n2nc3ccc(NC(=O)/C=C/c4ccco4)cc3n2)cc1C | 62.3% (active) |
| O=C(CSc1nc2ccccc2c(=O)[nH]1)Nc1nc(-c2ccc(Br)cc2)cs1 | 55.8% (active) |
| CCOC(=O)c1cc(NC(=O)c2ccc(Cl)cc2)c(=O)oc1-c1ccccc1 | -2.25% |
| Cc1ccc(-c2nn(-c3ccccc3)cc2/C=C2\SC(=S)N(CCCCCC(=O)O)C2=O)o1 | 66.1% (active) |
| COc1ccc(C(c2nnnn2C2CCCC2)N2CCN(C/C=C/c3ccccc3)CC2)cc1 (configuration not stated) | -3.45% |
| O=C(NCc1ccncc1)C(=O)NCc1ccco1 | -6.34% |
| O=C(CN1C(=O)CCS(=O)(=O)c2ccccc21)NCc1ccc(F)cc1 | 2.38% |
| CCCNC(=O)C(=O)Nc1cc2c3c(c1)CCC(=O)N3CCC2 | -1.23% |
| CCOC(=O)C1CCCN(CCSc2ccc(C)cc2)C1 (configuration not stated) | -0.91% |
| CC1(C)C2CCC1(CS(=O)(=O)NCCc1c[nH]c3ccccc13)C(=O)C2 (configuration not stated) | -3.93% |
| CC(=O)NS(=O)(=O)c1ccc(NC(=O)/C=C/c2ccccc2Cl)cc1 | 4.02% |
| Cc1ccc(NC(=O)COc2ccc(-n3ccnc3)cc2)cc1Cl | 0% |
| COc1ccc(NC(=O)CC2SC(N3CCCCC3)=NC2=O)cc1OC (configuration not stated) | 0.22% |
| Cc1ccc(CSCC2Nc3ccc(C(=O)N4CCN(c5ccc(F)cc5)CC4)cc3NC2=O)cc1 (configuration not stated) | 25.2% |
| COC(=O)c1cc(NC(=O)CC2C(=O)NCCN2C(=O)c2ccc(F)cc2)cc(C(=O)OC)c1 (configuration not stated) | 0.24% |
| Nc1c(-c2ccc(F)cc2)cnc2ncnn12 | 2.66% |
| Cc1nc(SCC(=O)NC2CCCCC2C)c(C#N)c(C)c1C (configuration not stated) | 0.75% |
| O=C(CCN1C(=O)COc2ccccc21)NCCCN1CCN(c2ccc(F)cc2)CC1 | -4.53% |
| CC[n+]1cc(C)ccc1/C=C/c1ccc(N(C)C)cc1 | 35.4% (active) |
| CC(C)Cn1c(N)c(C(=O)NCc2cccs2)c2nc3ccccc3nc21 | 36% (active) |
| COc1cc(N2CCCC2)c(OC)cc1/C=C(/C#N)c1cccc(Br)c1 | 40.3% (active) |
| COc1ccc(Nc2cc(Sc3ccc(OC)cc3)ncn2)cc1 | -0.7% |

| SMILES | inhibition |
| --- | --- |
| Cc1cc2nc(-c3ccc(Cl)cc3)c(Cc3cccc(F)c3)n2c(C)c1Br | 3.52% |
| CC(=O)c1cc(NC(=O)c2ccccc2)c(=O)oc1/C=C/N(C)C | 55.4% (active) |
| CC(Oc1ccccc1)C(=O)Nc1oc(-c2ccco2)c(-c2ccco2)c1C#N (configuration not stated) | 38.5% (active) |
| CC1CC(C)CN(C(=O)CCNC(=O)Cn2cnc3ccccc3c2=O)C1 (configuration not stated) | -0.46% |
| O=C(Cc1coc2ccc3ccccc3c12)NCc1cccs1 | -8.34% |
| CCc1c(O)nc(SCC(=O)Nc2ccccc2)n(C(C)CC)c1=O (configuration not stated) | 2.98% |
| C#CCOCCOCCOCCNc1nc(N2CCN(C(=O)C(Cc3ccc(O)cc3)n3cc(C(N)CC(C)C)nn3)CC2)nc(N2CCN(C(=O)C(Cc3ccc(O)cc3)n3cc(C(N)C(C)CC)nn3)CC2)n1 (configuration not stated) | 0.38% |
| C#CCOCCOCCOCCNc1nc(N2CCN(C(=O)C([C@@H](C)O)n3cc([C@@H](N)CCCCN)nn3)CC2)nc(N2CCN(C(=O)[C@H](CCCCN)n3cc(CN)nn3)CC2)n1 (some centres not stated) | 37% (active) |
| O=C(O)CC/C(=N\NC(=O)c1ccc(F)cc1)c1ccc(Br)cc1 | 51.7% (active) |
| Cc1ccc(N=C2NC(=O)/C(=C/C=C/c3ccco3)S2)cc1C | 51.9% (active) |
| CC(C)C(=O)Nc1oc(-c2ccccc2)cc1C#N | 5.77% |
| O=C(CCN1C(=O)c2ccncc2C1=O)Nc1ccc2c(c1)OCCO2 | 5.06% |
| CC(=O)Nc1ccc(C(=O)NNC(=O)CCCCC(=O)NNC(=O)c2ccc(NC(C)=O)cc2)cc1 | 2.24% |
| COc1cc(C=NC2CCCCC2)ccc1O | 4.95% |
| COc1ccc(NS(=O)(=O)c2ccc(C)c(C(=O)NCC(c3cccs3)N3CCOCC3)c2)cc1 (configuration not stated) | 1.17% |
| O=S(=O)(Nc1ccc2ccccc2c1)N1CCCCC1 | -1.67% |
| CC(C)C1CC2=C(C(=O)OC(C)(C)O2)C(c2ccc(F)cc2)O1 (configuration not stated) | 2.3% |
| COc1cc(CN(C)Cc2nc3cc(C(F)(F)F)ccc3c(=O)[nH]2)ccc1OC(F)F | 5.3% |
| CCN(CC(=O)NCC(=O)Nc1cccc(C)c1C)Cc1ccccc1 | 1.96% |
| CC(Oc1ccc(-c2ccccc2)c(F)c1)c1ccn(S(=O)(=O)c2cccc3ccccc23)n1 (configuration not stated) | 3.61% |
| O=c1c2ccccc2c(-c2ccccc2)nn1-c1ccccn1 | 0.93% |
| Cc1ccc(-c2ccc(CN3C(C)C(=O)N(Cc4cn(CCC5OCCCO5)nn4)CCS3(=O)=O)cc2)cc1 (configuration not stated) | 0.07% |

| SMILES | inhibition |
| --- | --- |
| COC1=C/C(=C/c2c(N)n3nc(CC(=O)N4CCOCC4)sc3nc2=O)C=CC1=O | 16.1% |
| Cn1ccc(=Nc2ccc(NC(=O)c3ccc(N=c4ccn(C)c5ccc([N+](=O)[O-])cc45)cc3)cc2)cc1 | 114% (active) |
| CC1COc2ccccc2N1S(=O)(=O)c1ccccc1 (configuration not stated) | -12.8% |
| NC(=S)c1ccc(C(N)=S)o1 | 2.12% |
| O=c1ccc(-c2ccc(S(=O)(=O)Nc3ccccc3)o2)n[nH]1 | 6.31% |
| CCN1/C(=C\c2ccc3ccccc3[n+]2CC)Sc2cc(C)ccc21 | 62.2% (active) |
| CCC(C)Cn1c(O)cc2nn(-c3nc4ccccc4s3)c(=O)c-2c1C (configuration not stated) | 35.4% (active) |
| O=C(CC[C@H]1O[C@@H](n2ccc(=O)[nH]c2=O)[C@H](O)[C@@H]1O)N[C@H](Cc1ccccc1)C(=O)NCc1ccco1 | -1.91% |
| CCCC/C(C)=N/NC(=O)NC1CCCCC1 | -3.54% |
| COc1ccc(CCc2nc(-c3cccs3)no2)cc1 | 1.58% |
| Cc1ccc(C(=O)O)cc1-c1ccc(/C=C2\SC(=O)N(CC(=O)Nc3ccc4c(c3)OCO4)C2=O)o1 | 102% (active) |
| COc1ccc(-n2nnc3c(=O)n(CC(=O)N4CCC(Cc5ccccc5)CC4)cnc32)cc1 | -0.9% |
| CCCCCN(C(=O)CCC(=O)OCC(=O)NCc1ccc(OC)cc1)c1c(N)n(CCCC)c(=O)[nH]c1=O | 4.14% |
| Cc1nc([N+](=O)[O-])cn1CC(=O)Nc1ccc2c(c1)OCO2 | -0.35% |
| COc1ccc(NC(=O)CSc2nnc(Cc3ccccc3)c(=O)n2N)cc1 | 2.76% |
| Cc1cccc(N(C)C(=O)CN2C(=O)COc3ccc(S(=O)(=O)N4CCCCCC4)cc32)c1 | -4.61% |
| Cc1cccc(NS(=O)(=O)c2cccc(C(=O)NNC(=O)c3ccccc3O)c2)c1 | -6.82% |
| CNC(=O)/C(C#N)=C/c1c(F)cccc1Cl | -0.2% |
| CC(=O)N1CCN(S(=O)(=O)c2c(F)cc(F)c(Cl)c2F)CC1 | -5.22% |
| COC(=O)c1ccc(CN2CCN(CCCc3ccccc3)C(CCO)C2)cc1 (configuration not stated) | -2.91% |
| CCC(C)(C)n1nnnc1CN1CCN(c2nc3ccc(C)cc3cc2C#N)CC1 | 1.36% |
| Cc1ccc2nc(-c3ccncc3)cc(C(=O)Nc3ccc(OC(F)F)cc3)c2c1 | 42% (active) |

| SMILES | inhibition |
| --- | --- |
| CCCSc1nc2sc3c(c2c(=O)n1-c1ccc(OC)cc1)CCN(C)C3 | 7.27% |
| CN(CC(=O)NC1CCCCC1)S(=O)(=O)c1cccc2cccnc12 | -6.5% |
| COc1ccc(CCN(Cc2cc3cccc(C)c3[nH]c2=O)C(=O)N2CCCC2)cc1OC | 2.45% |
| O=C(CCN1C(=O)c2ccccc2C1=O)NNC(=O)c1ccc(Cl)cc1Cl | -5.29% |
| CCOC(=O)C1CCN(C(=O)CC2C(=O)N(Cc3ccccc3)C(C)c3nc4ccccc4n32)CC1 (configuration not stated) | 4.78% |
| O=C(CCN1C(=O)/C(=C/c2cccs2)SC1=S)NNC(=O)c1cccc(O)c1 | 51.4% (active) |
| COC(=O)N/N=C/c1c[n+]([O-])c2ccccc2[n+]1[O-] | -7.07% |
| CCCSc1nc2[nH]ncc2c(=O)[nH]1 | 0.78% |
| C/C(=N/NS(=O)(=O)c1ccccc1)c1ccc(NC(=O)C(F)(F)F)cc1 | -3.71% |
| COc1ccc(CN2CN(C3CCCC3)CSC2=S)cc1 | -9.41% |
| COc1cccc(CN(C)CC(=O)Nc2sc3c(c2C#N)CCC3)c1 | 4.05% |
| O=C(Oc1c(-c2ccco2)oc2ccccc2c1=O)c1cccnc1 | -1.72% |
| COc1ccccc1NC(=O)CCSc1nnc(-c2ccc(O)cc2)o1 | -8.49% |
| O=C(Nc1ccncc1)c1cc(-c2ccccn2)nc2ccc(Br)cc12 | 51.3% (active) |
| Cc1cc(C)c(S(=O)(=O)NCC(c2ccc3c(c2)OCO3)N2CCOCC2)c(C)c1 (configuration not stated) | 4.99% |
| CC1CC(C)CN(S(=O)(=O)c2cccc3nonc23)C1 (configuration not stated) | 0.47% |
| O=C1CSC(c2ccc(Cl)cc2)N1 (configuration not stated) | -5.2% |
| COc1ccc(NC2=CC(=S)NC(C)(C)C2)cc1 | 42.9% (active) |
| COCCCn1c(C(=O)NC2CCCCC2)cc2c(=O)n3cccc(C)c3nc21 | -3.61% |
| N#Cc1c(NC(=O)CCCN2C(=O)c3ccccc3C2=O)oc(-c2ccccc2)c1-c1ccccc1 | -3.56% |
| C=CCn1c(=S)[nH]c2scc(-c3ccco3)c2c1=O | 35.8% (active) |
